Data as given in ChEMBL document CHEMBL1125389, “Synthesis and use of 3-amino-4-phenyl-2-piperidones and 4-amino-2-benzazepin-3-ones as conformationally restricted phenylalanine isosteres in renin inhibitors” (J Med Chem, 1992).

molecular target: T1, Renin (Homo sapiens, UniProt P00797); assay: Compound was evaluated for the inhibition of human plasma renin at pH 7.4; format: cell-free
T1 sequence (P00797 whole entry): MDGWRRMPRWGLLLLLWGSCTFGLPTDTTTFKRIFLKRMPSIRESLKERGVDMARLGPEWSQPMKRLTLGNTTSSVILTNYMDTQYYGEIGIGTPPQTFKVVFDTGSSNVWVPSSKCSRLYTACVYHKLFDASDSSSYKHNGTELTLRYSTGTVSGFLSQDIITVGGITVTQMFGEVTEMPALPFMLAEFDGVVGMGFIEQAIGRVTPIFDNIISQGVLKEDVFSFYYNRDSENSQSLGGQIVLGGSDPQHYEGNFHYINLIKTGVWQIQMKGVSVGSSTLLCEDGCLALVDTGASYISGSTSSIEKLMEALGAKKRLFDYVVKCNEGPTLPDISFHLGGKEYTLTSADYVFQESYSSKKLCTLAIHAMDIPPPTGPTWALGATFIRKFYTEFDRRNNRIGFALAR
Method in brief: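 Human plasma renin activity measured by radioimmunoassay of generated angiotensin I, run in phosphate buffer at pH 7.4 and 37 °C. IC50 is the mean of three determinations.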

Point of comparison: `CCCCNC(=O)[C@@H](C[C@H](O)[C@H](CC1CCCCC1)NC(=O)[C@H](CCCC)N1CC[C@H](c2ccccc2)[C@H](NC(=O)OC(C)(C)C)C1=O)C(C)C`, IC50 134 nM. Against it:
- CCCCNC(=O)[C@@H](C[C@H](O)[C@H](CC1CCCCC1)NC(=O)[C@H](CCCC)N1Cc2ccccc2C[C@H](NC(=O)OC(C)(C)C)C1=O)C(C)C — 13-fold higher, 1730 nM
- CCCCNC(=O)[C@@H](C[C@H](O)[C@H](CC1CCCCC1)NC(=O)[C@H](CCCC)NC(=O)C(Cc1ccccc1)N1C(=O)c2ccccc2C1=O)C(C)C (stereo not given in full) — 1.5-fold lower, 87 nM
- CCCCNC(=O)[C@@H](C[C@H](O)[C@H](CC1CCCCC1)NC(=O)[C@H](CCCC)N1CC[C@H](c2ccccc2)[C@H](NC(C)=O)C1=O)C(C)C — 6.4-fold lower, 21 nM
- CCCCNC(=O)[C@@H](C[C@H](O)[C@H](CC1CCCCC1)NC(=O)[C@H](CCCC)NC(=O)C(Cc1ccccc1)NC(C)=O)C(C)C (stereo not given in full) — 160-fold lower, 0.84 nM
- CCCCNC(=O)[C@@H](C[C@H](O)[C@H](CC1CCCCC1)NC(=O)[C@H](CCCC)N1CC[C@@H](c2ccccc2)[C@H](NC(=O)OC(C)(C)C)C1=O)C(C)C — 44-fold higher, 5910 nM
- CCCCNC(=O)[C@@H](C[C@H](O)[C@H](CC1CCCCC1)NC(=O)[C@H](CCCC)N1Cc2ccccc2C[C@H](NC(C)=O)C1=O)C(C)C — 1.6-fold higher, 210 nM
- CCCCNC(=O)[C@@H](C[C@H](O)[C@H](CC1CCCCC1)NC(=O)[C@H](CCCC)N1Cc2ccccc2C[C@H](N)C1=O)C(C)C — 15-fold higher, 2040 nM
- CCCCNC(=O)[C@@H](C[C@H](O)[C@H](CC1CCCCC1)NC(=O)[C@H](CCCC)N1Cc2ccccc2C[C@H](N2C(=O)c3ccccc3C2=O)C1=O)C(C)C — higher, > 20000 nM
- CCCCNC(=O)[C@@H](C[C@H](O)[C@H](CC1CCCCC1)NC(=O)[C@H](CCCC)NC(=O)C(Cc1ccccc1)NC(=O)OC(C)(C)C)C(C)C (stereo not given in full) — 64-fold lower, 2.1 nM
